# The source made the active and inactive calls. The calls are words filed in the database; no cut-off is given here.
# Tests used:
# [1] = target: T1, Alpha-1D adrenergic receptor (Homo sapiens, UniProt P25100); assay: Displacement of [3H]Prazosin from human adrenergic alpha1D receptor
# T1 sequence (P25100 whole entry): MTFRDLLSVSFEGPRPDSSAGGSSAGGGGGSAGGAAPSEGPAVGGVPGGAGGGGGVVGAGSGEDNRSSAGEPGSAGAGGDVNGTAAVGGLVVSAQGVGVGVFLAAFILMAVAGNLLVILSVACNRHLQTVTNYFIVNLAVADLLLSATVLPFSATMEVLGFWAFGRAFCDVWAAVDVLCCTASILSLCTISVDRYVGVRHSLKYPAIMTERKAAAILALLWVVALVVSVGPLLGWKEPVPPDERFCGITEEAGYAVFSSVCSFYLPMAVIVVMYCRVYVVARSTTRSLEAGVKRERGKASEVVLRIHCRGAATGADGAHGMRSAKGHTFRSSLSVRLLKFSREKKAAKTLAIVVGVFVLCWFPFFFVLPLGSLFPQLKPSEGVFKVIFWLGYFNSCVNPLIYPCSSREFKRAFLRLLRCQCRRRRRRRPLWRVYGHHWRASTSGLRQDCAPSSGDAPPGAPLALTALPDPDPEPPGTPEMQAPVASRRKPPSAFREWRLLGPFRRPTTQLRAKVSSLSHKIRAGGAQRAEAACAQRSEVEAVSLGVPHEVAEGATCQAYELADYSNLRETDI
# [2] = target: T2, Sodium-dependent dopamine transporter (Homo sapiens, UniProt Q01959); assay: Inhibition of recombinant human DAT expressed in HEK293 cell […] as reduction in [3H]-DA uptake incubated for 22 mins by micro beta scintillation counting analysis
# [3] = target: T2, Sodium-dependent dopamine transporter; assay: Enhancing of [3H]WIN35,428 binding to recombinant human DAT expressed in HEK293 cell membranes at 10 uM pre-incubated for 10 mins before radioligand addition and measured 90 mins after radioligand addition by micro beta scintillation counting analysis relative to control
# [4] = target: T3, Alpha-1A adrenergic receptor (Homo sapiens, UniProt P35348); assay: Displacement of [3H]Prazosin from human adrenergic alpha1A receptor
# T3 sequence (P35348 whole entry): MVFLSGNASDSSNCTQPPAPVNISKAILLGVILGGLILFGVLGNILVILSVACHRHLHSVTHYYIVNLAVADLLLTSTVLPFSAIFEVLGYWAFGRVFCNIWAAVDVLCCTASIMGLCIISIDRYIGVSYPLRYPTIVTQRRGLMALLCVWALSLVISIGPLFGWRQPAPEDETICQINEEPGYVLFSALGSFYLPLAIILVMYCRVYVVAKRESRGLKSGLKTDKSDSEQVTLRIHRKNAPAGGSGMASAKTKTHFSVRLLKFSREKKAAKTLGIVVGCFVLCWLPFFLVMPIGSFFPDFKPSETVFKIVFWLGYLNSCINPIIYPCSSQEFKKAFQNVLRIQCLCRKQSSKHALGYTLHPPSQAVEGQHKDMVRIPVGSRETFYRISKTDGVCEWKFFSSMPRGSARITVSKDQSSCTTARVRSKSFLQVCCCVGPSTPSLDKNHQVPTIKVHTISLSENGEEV
# [5] = target: T4, Sodium-dependent serotonin transporter (Homo sapiens, UniProt P31645); assay: Enhancing of [3H]mazindol binding to recombinant human SERT expressed in HEK293 cell membranes preincubated for 10 mins followed by radioligand addition measured after 90 mins by micro beta scintillation counting analysis
# Target sequence in this assay (P31645 whole entry): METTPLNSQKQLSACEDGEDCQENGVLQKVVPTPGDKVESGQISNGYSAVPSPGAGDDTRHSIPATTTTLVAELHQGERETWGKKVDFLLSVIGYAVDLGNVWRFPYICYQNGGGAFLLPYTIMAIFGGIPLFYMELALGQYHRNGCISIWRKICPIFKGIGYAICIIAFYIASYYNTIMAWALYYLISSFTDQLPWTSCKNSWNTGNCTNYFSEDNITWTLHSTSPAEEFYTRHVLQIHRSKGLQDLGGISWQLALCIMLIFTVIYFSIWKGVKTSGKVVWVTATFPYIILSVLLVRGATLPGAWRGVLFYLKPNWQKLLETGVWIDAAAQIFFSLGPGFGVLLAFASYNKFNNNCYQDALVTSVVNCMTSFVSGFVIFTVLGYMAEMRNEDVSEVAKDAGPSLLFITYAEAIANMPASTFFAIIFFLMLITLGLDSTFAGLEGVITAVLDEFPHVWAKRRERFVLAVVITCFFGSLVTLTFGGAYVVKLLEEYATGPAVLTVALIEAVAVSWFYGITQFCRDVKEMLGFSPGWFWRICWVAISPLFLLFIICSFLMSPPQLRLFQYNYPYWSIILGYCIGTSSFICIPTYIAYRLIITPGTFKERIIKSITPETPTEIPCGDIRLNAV
# [6] = target: T2, Sodium-dependent dopamine transporter; assay: Inhibition of [3H]WIN35,428 binding to recombinant human DAT expressed in HEK293 cell membranes at 10 uM pre-incubated for 10 mins before radioligand addition and measured 90 mins after radioligand addition by micro beta scintillation counting analysis relative to control
# [7] = target: T5, 5-hydroxytryptamine receptor 2C (Homo sapiens, UniProt P28335); assay: Displacement of [3H]Mesulergine from human 5-HT2C receptor
# T5 sequence (P28335 whole entry): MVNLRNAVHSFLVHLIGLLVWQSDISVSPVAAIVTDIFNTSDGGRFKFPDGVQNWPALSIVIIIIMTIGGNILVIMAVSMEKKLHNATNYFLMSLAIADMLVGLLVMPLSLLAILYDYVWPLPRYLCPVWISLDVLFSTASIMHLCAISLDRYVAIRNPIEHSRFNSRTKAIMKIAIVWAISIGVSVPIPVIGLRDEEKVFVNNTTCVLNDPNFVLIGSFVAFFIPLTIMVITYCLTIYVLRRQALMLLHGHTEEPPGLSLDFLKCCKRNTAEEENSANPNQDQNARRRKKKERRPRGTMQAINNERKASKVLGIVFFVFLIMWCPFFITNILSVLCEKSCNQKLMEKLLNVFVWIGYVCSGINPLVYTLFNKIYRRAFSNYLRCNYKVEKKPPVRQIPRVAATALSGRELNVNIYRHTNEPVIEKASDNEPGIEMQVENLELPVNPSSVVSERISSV
# [8] = target: T2, Sodium-dependent dopamine transporter; assay: Enhancing of [125I]RTI-55 binding to recombinant human DAT expressed in HEK293 cell membranes preincubated for 10 mins followed by radioligand addition measured after 90 mins by micro beta scintillation counting analysis; design: concentration or dose not given beside the values
# How it was run: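 Membranes of HEK-293 cells stably expressing hDAT, hNET or hSERT. […] Compound preincubated 10 min at room temperature, then [125I]23 (40-80 pM final) or [3H]26 (1-3 nM for DAT and NET, 10-13 nM for SERT) added. Incubated 90 min at room temperature in the dark, then filtered. EC50 or Ki; mean ± SEM.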
# [9] = target: Alpha-2B adrenergic receptor (Homo sapiens, UniProt P18089); assay: Displacement of [3H]Rauwolscine from human adrenergic alpha2B receptor
# [10] = target: T6, Sodium-dependent noradrenaline transporter (Homo sapiens, UniProt P23975); assay: Inhibition of recombinant human NET expressed in HEK293 […] assessed as reduction in [3H]-norepinephrine uptake incubated for 22 mins by micro beta scintillation counting analysis
# [11] = target: T6, Sodium-dependent noradrenaline transporter; assay: Enhancing of [125I]RTI-55 binding to recombinant human NET expressed in HEK293 cell membranes preincubated for 10 mins followed by radioligand addition measured after 90 mins by micro beta scintillation counting analysis; design: concentration or dose not given beside the values
# [12] = target: T4, Sodium-dependent serotonin transporter; assay: Enhancing of [125I]RTI-55 binding to recombinant human SERT expressed in HEK293 cell membranes preincubated for 10 mins followed by radioligand addition measured after 90 mins by micro beta scintillation counting analysis
# T2 sequence (Q01959 whole entry): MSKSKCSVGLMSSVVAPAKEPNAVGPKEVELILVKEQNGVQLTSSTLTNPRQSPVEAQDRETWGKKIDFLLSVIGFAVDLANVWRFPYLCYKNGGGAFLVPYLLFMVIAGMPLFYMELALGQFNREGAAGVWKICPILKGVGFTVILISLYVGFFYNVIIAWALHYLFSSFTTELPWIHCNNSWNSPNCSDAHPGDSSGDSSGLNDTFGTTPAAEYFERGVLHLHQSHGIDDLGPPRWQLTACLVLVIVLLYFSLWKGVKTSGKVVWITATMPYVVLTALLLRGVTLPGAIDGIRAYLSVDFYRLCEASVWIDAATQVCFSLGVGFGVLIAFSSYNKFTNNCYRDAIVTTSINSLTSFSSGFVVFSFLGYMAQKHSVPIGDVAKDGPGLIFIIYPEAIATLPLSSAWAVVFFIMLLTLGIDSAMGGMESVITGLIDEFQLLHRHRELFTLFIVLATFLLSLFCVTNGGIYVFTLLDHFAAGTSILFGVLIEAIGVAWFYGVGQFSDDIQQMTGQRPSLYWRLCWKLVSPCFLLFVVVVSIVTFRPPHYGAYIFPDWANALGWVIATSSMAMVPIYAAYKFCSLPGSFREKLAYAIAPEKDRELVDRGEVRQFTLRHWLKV
# T6 sequence (P23975 whole entry): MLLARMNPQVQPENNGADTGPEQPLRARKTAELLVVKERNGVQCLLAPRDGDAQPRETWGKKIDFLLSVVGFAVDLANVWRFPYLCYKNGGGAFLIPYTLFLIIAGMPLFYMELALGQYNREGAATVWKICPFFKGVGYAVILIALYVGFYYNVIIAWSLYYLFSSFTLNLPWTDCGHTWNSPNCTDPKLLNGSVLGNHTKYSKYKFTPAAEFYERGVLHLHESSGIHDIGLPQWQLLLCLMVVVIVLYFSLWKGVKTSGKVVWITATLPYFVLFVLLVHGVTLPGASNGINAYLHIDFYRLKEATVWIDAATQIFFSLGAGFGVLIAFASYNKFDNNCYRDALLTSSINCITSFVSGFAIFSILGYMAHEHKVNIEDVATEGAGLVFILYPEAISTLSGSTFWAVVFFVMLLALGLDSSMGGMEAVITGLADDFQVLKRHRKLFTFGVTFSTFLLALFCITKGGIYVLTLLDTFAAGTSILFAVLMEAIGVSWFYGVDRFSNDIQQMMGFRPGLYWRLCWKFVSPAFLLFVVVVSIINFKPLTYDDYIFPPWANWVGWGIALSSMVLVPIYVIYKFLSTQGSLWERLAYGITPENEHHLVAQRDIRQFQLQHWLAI
# Chain of Alpha-2B adrenergic receptor (P18089 whole entry): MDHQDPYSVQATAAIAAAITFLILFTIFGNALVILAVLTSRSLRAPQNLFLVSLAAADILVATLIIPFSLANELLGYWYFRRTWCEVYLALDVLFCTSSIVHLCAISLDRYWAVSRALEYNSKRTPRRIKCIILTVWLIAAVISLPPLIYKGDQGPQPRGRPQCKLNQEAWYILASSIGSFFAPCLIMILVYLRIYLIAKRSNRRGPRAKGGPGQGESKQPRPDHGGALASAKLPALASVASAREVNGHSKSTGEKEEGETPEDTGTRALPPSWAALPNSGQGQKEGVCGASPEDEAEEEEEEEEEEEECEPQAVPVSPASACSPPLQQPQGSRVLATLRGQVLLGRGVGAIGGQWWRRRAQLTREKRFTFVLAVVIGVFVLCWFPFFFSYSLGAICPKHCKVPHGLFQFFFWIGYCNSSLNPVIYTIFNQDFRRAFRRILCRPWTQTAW
smiles,measurement,setting,value
CNc1nc(C#Cc2ccc(Cl)s2)nc2c1ncn2[C@@H]1O[C@H](C(=O)OC)[C@@H](O)[C@H]1O,Ki,[1],> 10000 nM
same,IC50,[2],396 nM
same,Activity,[3],220%
same,Ki,[4],> 10000 nM
same,EC50,[5],> 10000 nM
same,inhibition,[6],inactive
same,Ki,[7],3240 nM
same,Activity,[8],312%
same,EC50,[8]; read-out: EC50,127 nM
same,Ki,[9],5000 to 10000 nM
same,IC50,[10],2690 nM
same,Activity,[11],227%
same,EC50,[11]; read-out: EC50,1520 nM
same,Activity,[12],inactive
same,EC50,[12]; read-out: EC50,> 10000 nM

# Reference: ChEMBL document CHEMBL4007505 (J Med Chem, 2017)
